Test results taken from PMC4303589 (Molecular and cellular biochemistry, 2014).

Molecular target: T1, SvAS (fused anthranilate synthase, SvTrpEG) (Streptomyces venezuelae, UniProt O30589)
T1 sequence (O30589 1-623): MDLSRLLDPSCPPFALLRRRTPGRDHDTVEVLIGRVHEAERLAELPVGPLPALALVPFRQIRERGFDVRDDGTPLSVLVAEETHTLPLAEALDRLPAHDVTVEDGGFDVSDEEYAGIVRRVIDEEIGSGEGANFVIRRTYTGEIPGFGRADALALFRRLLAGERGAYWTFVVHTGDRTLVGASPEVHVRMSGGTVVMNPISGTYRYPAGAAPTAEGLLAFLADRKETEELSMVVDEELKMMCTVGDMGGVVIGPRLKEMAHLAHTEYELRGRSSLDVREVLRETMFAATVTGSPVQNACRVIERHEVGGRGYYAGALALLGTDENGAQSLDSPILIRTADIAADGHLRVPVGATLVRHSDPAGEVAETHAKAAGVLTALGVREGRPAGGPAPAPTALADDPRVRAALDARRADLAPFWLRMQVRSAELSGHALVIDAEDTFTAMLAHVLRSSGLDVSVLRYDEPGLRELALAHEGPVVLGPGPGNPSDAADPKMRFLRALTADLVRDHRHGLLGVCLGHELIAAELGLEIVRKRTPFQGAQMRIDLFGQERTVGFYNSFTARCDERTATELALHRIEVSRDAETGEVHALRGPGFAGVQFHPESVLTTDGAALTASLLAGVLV
Type: biochemical
In short: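 His-tagged SvAS expressed in E. coli BL21(DE3)pLysS and purified on Ni-NTA. Assays at 30°C in 50 mM Tricine pH 7.5 with 12.5 mM MgCl2, 10 μg enzyme, 20 mM glutamine (saturating), 0.39–100 μM chorismate, and 2.5, 5, 10 or 20 μM test compound. Anthranilate fluorescence (ex 315/em 395 nm) converted via standard curve. Lineweaver-Burk plot assigned inhibition type; Ki from fit to that equation.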

Structure (SMILES): N[C@@H](Cc1c[nH]c2ccccc12)C(=O)O [tryptophan]
- Ki: 11.1 ± 0.1 µM
